Measurements published in ChEMBL document CHEMBL1123067, “Evaluation of the brain-specific delivery of radioiodinated (iodophenyl)alkyl-substituted amines coupled to a dihydropyridine carrier” (J Med Chem, 1985).

Tests used:
Assay type in all cases: ADME, organism-based
Rattus norvegicus [1] = assay: Distribution of radioactivity in brain tissues of Sprague-Dawley rats after 60 min injecton by intravenously; 0.05-0.06; conditions: in vivo, iv, 1 h
Summary of the method: (§1)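 Female Sprague-Dawley rats, 10–12 weeks old (170–200 g), fed ad libitum. The ¹²⁵I-labelled agent was dissolved in minimal Me2SO, diluted with saline to a final 20% Me2SO, filtered (0.22 μm), and injected into a lateral tail vein under ether anaesthesia. Tissues were counted against samples of the injected solution and expressed as % injected dose/g (mean, range). Brain/blood ratio is from the means.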

Rattus norvegicus [2] = assay: Distribution of radioactivity in kidney tissues of Sprague-Dawley rats after 60 min injecton by intravenously; 0.99-1.24; conditions: in vivo, iv, 1 h
Rattus norvegicus [3] = assay: Distribution of radioactivity in blood tissues of Sprague-Dawley rats after 15 min injecton by intravenously; 0.95-1.06; conditions: in vivo, iv, 0.25 h; summary of the method: as §1
Rattus norvegicus [4] = assay: Distribution of radioactivity in lung tissues of Sprague-Dawley rats after 5 min injecton by intravenously; 0.54-1.07; conditions: in vivo, iv
Rattus norvegicus [5] = assay: Distribution of radioactivity in heart tissues of Sprague-Dawley rats after 15 min injecton by intravenously; 0.52-0.62; conditions: in vivo, iv, 0.25 h; summary of the method: as §1
Rattus norvegicus [6] = assay: Distribution of radioactivity in lung tissues of Sprague-Dawley rats after 60 min injecton by intravenously; 0.36-0.44; conditions: in vivo, iv, 1 h
Rattus norvegicus [7] = assay: Distribution of radioactivity in kidney tissues of Sprague-Dawley rats after 15 min injecton by intravenously; 1.59-2.03; conditions: in vivo, iv, 0.25 h
Rattus norvegicus [8] = assay: Distribution of radioactivity in lung tissues of Sprague-Dawley rats after 30 min injecton by intravenously; 0.6-0.66; conditions: in vivo, iv, 0.5 h
Rattus norvegicus [9] = assay: Distribution of radioactivity in liver tissues of Sprague-Dawley rats after 15 min injecton by intravenously; 1.37-1.74; conditions: in vivo, iv, 0.25 h
Rattus norvegicus [10] = assay: Distribution of radioactivity in liver tissues of Sprague-Dawley rats after 5 min injecton by intravenously; 0.73-1.45; conditions: in vivo, iv
Rattus norvegicus [11] = assay: Distribution of radioactivity in liver tissues of Sprague-Dawley rats after 30 min injecton by intravenously; 1.57-1.66; conditions: in vivo, iv, 0.5 h
Rattus norvegicus [12] = assay: Distribution of radioactivity in heart tissues of Sprague-Dawley rats after 30 min injecton by intravenously; 0.36-0.42; conditions: in vivo, iv, 0.5 h; summary of the method: as §1
Rattus norvegicus [13] = assay: Distribution of radioactivity in liver tissues of Sprague-Dawley rats after 60 min injecton by intravenously; 1.36-1.74; conditions: in vivo, iv, 1 h
Rattus norvegicus [14] = assay: Distribution of radioactivity in brain tissues of Sprague-Dawley rats after 5 min injecton by intravenously; 0.35-0.72; conditions: in vivo, iv; summary of the method: as §1
Rattus norvegicus [15] = assay: Distribution of radioactivity in blood tissues of Sprague-Dawley rats after 30 min injecton by intravenously; 0.69-0.84; conditions: in vivo, iv, 0.5 h; summary of the method: as §1
Rattus norvegicus [16] = assay: Distribution of radioactivity in heart tissues of Sprague-Dawley rats after 60 min injecton by intravenously; 0.22-0.29; conditions: in vivo, iv, 1 h
Rattus norvegicus [17] = assay: Distribution of radioactivity in kidney tissues of Sprague-Dawley rats after 5 min injecton by intravenously; 0.62-1.13; conditions: in vivo, iv
Rattus norvegicus [18] = assay: Distribution of radioactivity in kidney tissues of Sprague-Dawley rats after 30 min injecton by intravenously; 1.67-2.11; conditions: in vivo, iv, 0.5 h
Rattus norvegicus [19] = assay: Distribution of radioactivity in brain tissues of Sprague-Dawley rats after 15 min injecton by intravenously; 0.34-0.5; conditions: in vivo, iv, 0.25 h; summary of the method: as §1
Rattus norvegicus [20] = assay: Distribution of radioactivity in heart tissues of Sprague-Dawley rats after 5 min injecton by intravenously; 0.39-0.74; conditions: in vivo, iv
Rattus norvegicus [21] = assay: Distribution of radioactivity in lung tissues of Sprague-Dawley rats after 15 min injecton by intravenously; 0.77-0.86; conditions: in vivo, iv, 0.25 h
Rattus norvegicus [22] = assay: Distribution of radioactivity in blood tissues of Sprague-Dawley rats after 60 min injecton by intravenously; 0.49-0.58; conditions: in vivo, iv, 1 h; summary of the method: as §1
Rattus norvegicus [23] = assay: Distribution of radioactivity in blood tissues of Sprague-Dawley rats after 5 min injecton by intravenously; 0.58-1.17; conditions: in vivo, iv; summary of the method: as §1
Rattus norvegicus [24] = assay: Distribution of radioactivity in brain tissues of Sprague-Dawley rats after 30 min injecton by intravenously; 0.18-0.36; conditions: in vivo, iv, 0.5 h; summary of the method: as §1
Rattus norvegicus [25] = assay: Distribution of radioactivity in liver tissues of Sprague-Dawley rats after 60 min injection by intravenously; value ranges from 1.12-1.44; conditions: in vivo, iv, 1 h
Rattus norvegicus [26] = assay: Distribution of radioactivity in kidney tissues of Sprague-Dawley rats after 15 min injection by intravenously; value ranges from 2.24-3.12; conditions: in vivo, iv, 0.25 h
Rattus norvegicus [27] = assay: Distribution of radioactivity in blood tissues of Sprague-Dawley rats after 30 min injection by intravenously; value ranges from 0.73-0.85; conditions: in vivo, iv, 0.5 h; summary of the method: as §1
Rattus norvegicus [28] = assay: Distribution of radioactivity in kidney tissues of Sprague-Dawley rats after 60 min injection by intravenously; value ranges from 1.17-1.48; conditions: in vivo, iv, 1 h
Rattus norvegicus [29] = assay: Distribution of radioactivity in blood tissues of Sprague-Dawley rats after 5 min injection by intravenously; value ranges from 1.38-1.5; conditions: in vivo, iv; summary of the method: as §1
[30] = Brain to blood ratio in Sprague-Dawley rats after 15 min injection by intravenously; conditions: rat, brain and blood, iv; summary of the method: as §1
Rattus norvegicus [31] = assay: Distribution of radioactivity in liver tissues of Sprague-Dawley rats after 15 min injection by intravenously; value ranges from 2.43-2.92; conditions: in vivo, iv, 0.25 h
Rattus norvegicus [32] = assay: Distribution of radioactivity in liver tissues of Sprague-Dawley rats after 5 min injection by intravenously; value ranges from 2.98-3.22; conditions: in vivo, iv
Rattus norvegicus [33] = assay: Distribution of radioactivity in heart tissues of Sprague-Dawley rats after 5 min injection by intravenously; value ranges from 1.24-1.46; conditions: in vivo, iv
Rattus norvegicus [34] = assay: Distribution of radioactivity in kidney tissues of Sprague-Dawley rats after 30 min injection by intravenously; value ranges from 1.56-1.83; conditions: in vivo, iv, 0.5 h
Rattus norvegicus [35] = assay: Distribution of radioactivity in lung tissues of Sprague-Dawley rats after 5 min injection by intravenously; value ranges from 1.35-1.74; conditions: in vivo, iv
Rattus norvegicus [36] = assay: Distribution of radioactivity in brain tissues of Sprague-Dawley rats after 15 min injection by intravenously; value ranges from 0.20-0.25; conditions: in vivo, iv, 0.25 h; summary of the method: as §1
Rattus norvegicus [37] = assay: Distribution of radioactivity in brain tissues of Sprague-Dawley rats after 30 min injection by intravenously; value ranges from 0.17-0.20; conditions: in vivo, iv, 0.5 h; summary of the method: as §1
Rattus norvegicus [38] = assay: Distribution of radioactivity in brain tissues of Sprague-Dawley rats after 5 min injection by intravenously; value ranges from 0.28-0.37; conditions: in vivo, iv; summary of the method: as §1
Rattus norvegicus [39] = assay: Distribution of radioactivity in blood tissues of Sprague-Dawley rats after 15 min injection by intravenously; value ranges from 0.97-1.12; conditions: in vivo, iv, 0.25 h; summary of the method: as §1
Rattus norvegicus [40] = assay: Distribution of radioactivity in heart tissues of Sprague-Dawley rats after 15 min injection by intravenously; value ranges from 0.89-1.24; conditions: in vivo, iv, 0.25 h; summary of the method: as §1
[41] = Brain to blood ratio in Sprague-Dawley rats after 30 min injection by intravenously; conditions: rat, brain and blood, iv; summary of the method: as §1
Rattus norvegicus [42] = assay: Distribution of radioactivity in liver tissues of Sprague-Dawley rats after 30 min injection by intravenously; value ranges from 1.77-2.08; conditions: in vivo, iv, 0.5 h
[43] = Brain to blood ratio in Sprague-Dawley rats after 60 min injection by intravenously; conditions: rat, brain and blood, iv; summary of the method: as §1
Rattus norvegicus [44] = assay: Distribution of radioactivity in brain tissues of Sprague-Dawley rats after 60 min injection by intravenously; value ranges from 0.15-0.19; conditions: in vivo, iv, 1 h; summary of the method: as §1
Rattus norvegicus [45] = assay: Distribution of radioactivity in kidney tissues of Sprague-Dawley rats after 5 min injection by intravenously; value ranges from 3.18-4.74; conditions: in vivo, iv
Rattus norvegicus [46] = assay: Distribution of radioactivity in lung tissues of Sprague-Dawley rats after 30 min injection by intravenously; value ranges from 0.86-1.13; conditions: in vivo, iv, 0.5 h
Rattus norvegicus [47] = assay: Distribution of radioactivity in heart tissues of Sprague-Dawley rats after 30 min injection by intravenously; value ranges from 0.75-1.03; conditions: in vivo, iv, 0.5 h; summary of the method: as §1
Rattus norvegicus [48] = assay: Distribution of radioactivity in lung tissues of Sprague-Dawley rats after 60 min injection by intravenously; value ranges from 0.61-0.86; conditions: in vivo, iv, 1 h
Rattus norvegicus [49] = assay: Distribution of radioactivity in blood tissues of Sprague-Dawley rats after 60 min injection by intravenously; value ranges from 0.54-0.63; conditions: in vivo, iv, 1 h; summary of the method: as §1
[50] = Brain to blood ratio in Sprague-Dawley rats after 5 min injection by intravenously; conditions: rat, brain and blood, iv; summary of the method: as §1
Rattus norvegicus [51] = assay: Distribution of radioactivity in heart tissues of Sprague-Dawley rats after 60 min injection by intravenously; value ranges from 0.64-0.86; conditions: in vivo, iv, 1 h
Rattus norvegicus [52] = assay: Distribution of radioactivity in lung tissues of Sprague-Dawley rats after 15 min injection by intravenously; value ranges from 1.05-1.5; conditions: in vivo, iv, 0.25 h

Q: With `Nc1ccc([125I])cc1` as the compound, how does the Distribution (Rattus norvegicus [1]) read?
A: 0.06%

Q: What about the Distribution (Rattus norvegicus [2]) of the same compound?
A: 1.12%

Q: And the Distribution (Rattus norvegicus [3])?
A: 0.99%

Q: What about the Distribution (Rattus norvegicus [4]) of the same compound?
A: 0.86%

Q: And the Distribution (Rattus norvegicus [5])?
A: 0.57%

Q: And the Distribution (Rattus norvegicus [6])?
A: 0.39%

Q: What about the Distribution (Rattus norvegicus [7]) of the same compound?
A: 1.81%

Q: What about the Distribution (Rattus norvegicus [8]) of the same compound?
A: 0.62%

Q: And the Distribution (Rattus norvegicus [9])?
A: 1.57%

Q: What about the Distribution (Rattus norvegicus [10]) of the same compound?
A: 1.16%

Q: What about the Distribution (Rattus norvegicus [11]) of the same compound?
A: 1.6%

Q: What about the Distribution (Rattus norvegicus [12]) of the same compound?
A: 0.39%

Q: And the Distribution (Rattus norvegicus [13])?
A: 1.6%

Q: And the Distribution (Rattus norvegicus [14])?
A: 0.58%

Q: What about the Distribution (Rattus norvegicus [15]) of the same compound?
A: 0.77%

Q: And the Distribution (Rattus norvegicus [16])?
A: 0.24%

Q: And the Distribution (Rattus norvegicus [17])?
A: 0.97%

Q: And the Distribution (Rattus norvegicus [18])?
A: 1.8%

Q: And the Distribution (Rattus norvegicus [19])?
A: 0.43%

Q: What about the Distribution (Rattus norvegicus [20]) of the same compound?
A: 0.63%

Q: And the Distribution (Rattus norvegicus [21])?
A: 0.81%

Q: What about the Distribution (Rattus norvegicus [22]) of the same compound?
A: 0.54%

Q: And the Distribution (Rattus norvegicus [23])?
A: 0.94%

Q: What about the Distribution (Rattus norvegicus [24]) of the same compound?
A: 0.27%

Q: For `CN1C=CCC(C(=O)NCCc2ccc([125I])cc2)=C1`, which Distribution (Rattus norvegicus [25]) is on record?
A: 1.24%

Q: What about the Distribution (Rattus norvegicus [26]) of the same compound?
A: 2.54%

Q: And the Distribution (Rattus norvegicus [27])?
A: 0.77%

Q: And the Distribution (Rattus norvegicus [28])?
A: 1.28%

Q: And the Distribution (Rattus norvegicus [29])?
A: 1.42%

Q: What about the Kp at 0.25 h [30] of the same compound?
A: 0.21

Q: And the Distribution (Rattus norvegicus [31])?
A: 2.63%

Q: What about the Distribution (Rattus norvegicus [32]) of the same compound?
A: 3.1%

Q: What about the Distribution (Rattus norvegicus [33]) of the same compound?
A: 1.37%

Q: What about the Distribution (Rattus norvegicus [34]) of the same compound?
A: 1.72%

Q: And the Distribution (Rattus norvegicus [35])?
A: 1.48%

Q: What about the Distribution (Rattus norvegicus [36]) of the same compound?
A: 0.22%

Q: And the Distribution (Rattus norvegicus [37])?
A: 0.18%

Q: And the Distribution (Rattus norvegicus [38])?
A: 0.32%

Q: What about the Distribution (Rattus norvegicus [39]) of the same compound?
A: 1.03%

Q: And the Distribution (Rattus norvegicus [40])?
A: 1.08%

Q: And the Kp at 0.5 h [41]?
A: 0.23

Q: What about the Distribution (Rattus norvegicus [42]) of the same compound?
A: 1.89%

Q: And the Kp at 1 h [43]?
A: 0.29

Q: What about the Distribution (Rattus norvegicus [44]) of the same compound?
A: 0.17%

Q: What about the Distribution (Rattus norvegicus [45]) of the same compound?
A: 4.19%

Q: What about the Distribution (Rattus norvegicus [46]) of the same compound?
A: 0.97%

Q: What about the Distribution (Rattus norvegicus [47]) of the same compound?
A: 0.86%

Q: What about the Distribution (Rattus norvegicus [48]) of the same compound?
A: 0.66%

Q: And the Distribution (Rattus norvegicus [49])?
A: 0.57%

Q: And the Kp at 5 min [50]?
A: 0.22

Q: And the Distribution (Rattus norvegicus [51])?
A: 0.72%

Q: And the Distribution (Rattus norvegicus [52])?
A: 1.2%
